Compounds with a hit are over-represented: about 5.1% of the library has one in this group of screens.
STAT1 inh: STAT1 signaling inhibition | NIH 3T3 STAT1-luciferase reporter, IFN-gamma, luminescence | inhibition, % at 5.5 µM | 200,000 compounds, 0.35% hits;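 active = inhibition above a set limit, the mean inhibition across all tested compounds plus 3 SD, cut at about 34% in these data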
NF-kB expr up: compounds increasing NF-kB expression in human neuronal cells. NF-kB reporter expression; hits give high values. fold change at 12.5 µM. 190,000 compounds, 1.6% hits. AID 1239; in the data active = fold change above about 3.3
STAT3 inh: inhibitors of IL-6 induced STAT3 signaling. inhibition, % at 5.5 µM. U3A cells, IL-6 STAT3-luciferase reporter, luminescence; host cell line lacks STAT1. 190,000 compounds, 0.89% hits;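 active = inhibition above the mean inhibition across all screened compounds plus 3 SD, cut at about 44% in these data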
APP 5'UTR act: activates APP 5'UTR luciferase reporter | SH-SY5Y APP 5'UTR luciferase reporter, luminescence; zero percent = DMSO vehicle wells | activation, % at 2 µM | 190,000 compounds, 1% hits | AID 1276;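 active = activation above a set limit, based on mean plus 3 SD of controls, cut at about 140% in these data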
STAT3 activator: activators of IL-6 induced STAT3 signaling | AID 871 | U3A cells, IL-6 STAT3-luciferase reporter, luminescence; 100% = signal with IL-6 EC80 alone | 190,000 compounds, 0.91% hits | activation (% of control), % at 5.6 µM;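 active = activation above the screen-wide mean of compound activation plus 3 SD, cut at about 130% in these data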
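Material: STAT3-luciferase reporter U3A cells. Controls: IL-6-treated wells, 100% activation. Read-out: % activation versus median of IL-6-stimulated wells. Probe or stimulus: IL-6 stimulus at 33 ng/mL final. Timing: compound 1 h, then IL-6 6 h at 37 °C. Signal: reporter luminescence signal.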
STAT1 act: activators of IFN-gamma induced STAT1 signaling; NIH 3T3 STAT1-luciferase reporter, luminescence; 100% = IFN-gamma alone, no compound; activation (% of control), % at 5.5 µM; 200,000 compounds, 2.6% hits; AID 932;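 active = activation above the screen-wide mean activation plus 3 SD, cut at about 130% in these data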
Each line names hits and unclear results; the compound was inactive in the other large screens.

CNc1ncc(C(=O)c2ccc(Cl)cc2)s1	NF-kB expr up 4.04
CC(C)NC(=O)c1ccccc1NC(=O)Cc1ccc(Br)cc1	none
CC(C)(Oc1ccc(Cl)cc1)C(=O)N(Cc1ccccc1)c1ccccn1	none
Fc1ccc(CSc2nc3ncc(Br)cc3[nH]2)cc1	none
O=C1C2C3C=CC(CO)(O3)C2C(=O)N1c1ccccc1-c1ccccc1 (stereo unspecified)	none
COc1ccc(/C(C)=N/Nc2ccc(F)cc2F)c(O)c1	STAT1 act 133
Cc1ccc(C(=O)Nc2ncc3c(Cl)cccc3n2)cc1	STAT3 inh 63, APP 5'UTR act 141
O=C(/C=C/c1c(F)cccc1Cl)Nc1nc2ccccc2[nH]1	STAT1 act 130
Cc1cc(NC(=O)NC(=O)c2ccc(F)cc2F)n[nH]1	STAT1 act 149
O=C(Nc1nccs1)c1ccc(NC(=O)c2ccco2)cc1	STAT1 act 136.8
COc1ccccc1C(=O)Nc1ccc(N2CCCCC2)cc1	NF-kB expr up 4.94, APP 5'UTR act 167.6, STAT3 activator 151.2, STAT1 act 139.5
CCCN(C(=O)c1ccco1)c1nnc(-c2cccc(C)c2)s1	none
COc1ccc(C2Nc3ccccc3C(=O)N2c2ccc(C)cc2)cc1COc1ccccn1 (stereo unspecified)	STAT1 act 130.8
CCN(CC)c1ccc(-c2n[nH]c(=S)n2-c2ccccc2)cc1	none
Cc1ccccc1Nc1ncnc2c1cnn2-c1ccccc1	STAT1 act 129.6
COc1cc(C2C(C#N)=C(N)Oc3cc(N(C)C)ccc32)cc2c1OCO2 (stereo unspecified)	NF-kB expr up 4.8
O=S(=O)(Nc1ccc(-c2nc3cccnc3s2)cc1)c1cccs1	none
CCNc1nc(NCC)n2c(SCC(=O)c3ccccc3Cl)nnc2n1	none
CSCCNC(=O)c1ccc(C(C)(C)C)cc1	NF-kB expr up 5.36
O=S(=O)(Cc1cc(N2CCOCC2)nc(-c2ccccn2)n1)c1ccccc1	none
CCn1cc(Cl)c(C(=O)Nc2ccc3c(c2)OCCO3)n1	NF-kB expr up 4.1, APP 5'UTR act 137
CCOC(=O)c1cnn(-c2ccc(C(F)(F)F)cn2)c1N	STAT1 act 145
CCNC(=S)N/N=C(\C)c1cccc([N+](=O)[O-])c1	none
CC(C)CN1C(=O)c2ccc(NC(=O)Cc3ccccc3)cc2C1=O	none
COc1cccc(NC(=O)Nc2cccc(C(=O)O)c2)c1	STAT1 inh 88, STAT3 inh 92
C=CCSc1n[nH]c(-c2ccc(OCCC)cc2)n1	NF-kB expr up 3.84, STAT1 act 149.8
CCOc1cc(/C=N/NC(=O)c2cccnc2)ccc1OCC(=O)N(C)C	none
O=C(COC(=O)CNC(=O)c1ccc(Br)o1)Nc1ccccc1OC(F)F	none
CN=c1scc(-c2ccco2)n1/N=C/c1ccc(O)c(O)c1	NF-kB expr up 3.83
COc1cccc(-c2cc3nc4c(c(NCC(C)(C)CN(C)C)n3n2)CCCC4)c1	STAT1 act 140.4
CCC(=O)Nc1ccc(-c2cc3ccccc3oc2=O)cc1	STAT1 act 143
CCN(CC)C(=O)CSc1nc2c(c(-c3cccnc3)c1C#N)CCCC2	none
O=C(N[C@@H](Cc1ccccc1)C(=O)OCc1ccccc1)c1nc[nH]c1C(=O)NCc1ccccc1	none (no result: STAT3 inh, STAT3 activator)
CNc1ccccc1C(C)(C)c1ccn[nH]1	none
COc1ccc(O)c(/C=N/n2c(-c3ccco3)csc2=Nc2cccnc2)c1	none
CCC(=O)Nc1cccc(NC(=O)c2ccc(C)cc2Cl)c1	none
O=C1c2ccccc2C(=O)C1c1ccncc1	NF-kB expr up 3.8
CCN1C(=O)/C(=C/C=C2\C=CN(CC)c3ccccc32)SC1=S	none
O=C(CSc1n[nH]c(=O)[nH]c1=O)Nc1ccc(C(=O)O)cc1	none
O=C(CCc1nnc(Cc2ccc(-c3ccccc3)cc2)o1)N1CCCC1	none
Cn1c(O)c(C2=c3ccccc3=NC2=O)sc1=Nc1ccc(Cl)cc1	NF-kB expr up 5.15
C=CC[n+]1ccc(/C=C2\C=Cc3cc(C)ccc3N2CC)c2ccccc21	STAT1 inh 36, STAT3 inh 86
Cc1ccc(NC(=O)c2oc3ccccc3c2NC(=O)C2CCCO2)cc1C (stereo unspecified)	APP 5'UTR act 176.2 (no result: NF-kB expr up)
Cc1ccc(S(=O)(=O)Nc2ccc(O)c(Sc3ncn[nH]3)c2)cc1	none
COc1ccc(C(O)c2nc3ccccc3s2)cc1 (stereo unspecified)	none
O=C(c1ccco1)N1CCc2ccccc21	STAT1 act 133.6
O=C(CSc1nc2ccccc2s1)Nc1ccc(N2CCOCC2)c(Cl)c1	none
Cc1ccc(-n2cc(C(=O)c3ccc(F)cc3)nn2)cc1Cl	STAT1 act 139.3
Cc1csc(NC(=O)c2cc3c(s2)CCCCC3)n1	STAT1 inh 67.8, STAT3 inh 96.6
CCOc1cc(S(=O)(=O)n2ccnc2)ccc1Cl	NF-kB expr up 3.6
Cc1nc(-c2ccc(NC(=O)C3CCCCC3)cc2)cs1	NF-kB expr up 3.51, APP 5'UTR act 167.4, STAT1 act 137.9
Oc1ccccc1OCc1nc2ccccc2s1	NF-kB expr up 3.4, APP 5'UTR act 154
COc1cccc(CNC(=O)CCC2CCCN(C(=O)C3CCOCC3)C2)c1 (stereo unspecified)	none
O=C(Nc1ccc2c(c1)oc1ccccc12)c1ccc(Br)o1	STAT1 act 139
Cc1nc2ccc(NC(=O)c3ccc(Cl)s3)cc2s1	STAT1 act 146
O=C1C2CC=CCC2C(=O)N1c1ccc(N2CCN(c3ccccn3)CC2)c([N+](=O)[O-])c1 (stereo unspecified)	none
O=S(=O)(Nc1nc2c(s1)CCCC2)c1ccc(Br)cc1	none
Cc1ccc(NCc2ccc(O)c3ncccc23)cc1C	STAT3 activator 135
O=C(COC(=O)c1cncc(Br)c1)Nc1ccc2c(c1)OCO2	none
CC1CCc2cc(F)ccc2N1C(=O)CSc1nnc2c(n1)[nH]c1ccc(F)cc12 (stereo unspecified)	none
Cc1ccc(Nc2nc3ccccc3[nH]2)nc1	NF-kB expr up 5.4
CCOC(=O)c1c(C)[nH]c(C(=O)COC(=O)C2CC2C)c1C (stereo unspecified)	NF-kB expr up 4.1, APP 5'UTR act 180, STAT1 act 150
Cc1cc(C)cc(NC(=O)COc2ccc(C(=S)N3CCOCC3)cc2)c1	none
C=CCc1cccc(C=Nc2cccn3cc(-c4ccccc4)nc23)c1O	STAT1 act 131.5
O=S(=O)(c1ccc2c(c1)OCCO2)N1CCN(c2ncnc3sccc23)CC1	STAT1 inh 38, STAT3 inh 61
CC(=O)n1nc(-c2ccccc2)nc1NCc1ccc(N(C)C)cc1	STAT1 act 141.8
O=[N+]([O-])c1cccc(-c2csc(Nc3ccccc3)n2)c1	STAT3 activator 147.3, STAT1 act 143.2
O=c1c(-c2ccc(F)cc2)coc2cc(O)ccc12	STAT1 act 146
